Data from ChEMBL document CHEMBL1143648, “3-[Substituted]-5-(5-pyridin-2-yl-2H-tetrazol-2-yl)benzonitriles: identification of highly potent and selective metabotropic glutamate subtype 5 receptor antagonists” (Bioorg Med Chem Lett, 2005).

What was measured:
[1] = molecular target: T1, Metabotropic glutamate receptor 5 (Rattus norvegicus, UniProt P31424); test: Ability to displace [3H]3-methoxy-5-(pyridin-2-ylethynyl)pyridine from binding to metabotropic glutamate receptor 5 in rat cortical membranes; type: cell membranes
[2] = molecular target: T1, Metabotropic glutamate receptor 5; test: In vitro functional activity measured by changes in cytosolic [Ca2+] concentrations against rat metabotropic glutamate receptor 5
Summary of the method: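 A cell-based, high-throughput functional assay followed changes in cytosolic Ca2+ concentration by fluorescence detection.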

Rattus norvegicus [3] = test: Effective dose for maximum occupancy in rat upon oral administration measured 30 min post administration; n = 6 - 7
[4] = Half life in rat upon intravenous administration at a dose of 2 mg/kg; n = 2; type: ADME, organism-based; design: dose 2 mg/kg, route intravenous; details: in vivo
Summary of the method: (§1)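 Sprague–Dawley rats (n = 2 per group) were given 2 mg/kg by the intravenous route for pharmacokinetic profiling.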

Rattus norvegicus [5] = organism: Rattus norvegicus; test: Ratio of compound levels in brain to that of plasma level was determined; type: functional
Summary of the method: (§2)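 Sprague–Dawley rats were dosed intraperitoneally at 10 or 3 mg/kg. Drug levels (µM) in brain and plasma were measured 1 h after dosing, and brain/plasma was expressed as a percentage.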

Rattus norvegicus [6] = test: Brain penetration measured by compound levels in brain at a dose of 3 mg/kg upon intraperitoneal after 1 hr; type: functional; summary of the method: as §2
Rattus norvegicus [7] = test: Effective dose for maximum occupancy in rat upon intraperitoneal administration measured 1 hr post administration; n = 5 - 6; type: functional
Summary of the method: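 Receptor occupancy was measured in Sprague–Dawley rats (n = 5–6 per group) 1 h after intraperitoneal dosing. ED50 is given in mg/kg ip.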

Rattus norvegicus [8] = test: Brain penetration measured by compound levels in plasma at a dose of 3 mg/kg upon intraperitoneal after 1 hr; type: functional, organism-based; design: dose 3 mg/kg; summary of the method: as §2
[9] = Clearance in rat upon intravenous administration at a dose of 2 mg/kg; n = 2; type: ADME, organism-based; design: dose 2 mg/kg, route intravenous; details: plasma, read-out: Clp; summary of the method: as §1
[10] = Volume of distribution in rat upon intravenous administration at a dose of 2 mg/kg; n = 2; type: ADME, organism-based; design: dose 2 mg/kg, route intravenous; details: in vivo; summary of the method: as §1
Rattus norvegicus [11] = test: Brain penetration measured by compound levels in plasma at a dose of 10 mg/kg upon intraperitoneal after 1 hr; type: functional, organism-based; design: dose 10 mg/kg; summary of the method: as §2
[12] = Oral bioavailability in rat (dose 10 mg/kg p.o.); type: ADME, organism-based; details: in vivo
Summary of the method: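 Rat pharmacokinetics compared oral dosing at 10 mg/kg (n = 3 Sprague–Dawley rats/group) with intravenous dosing at 2 mg/kg (n = 2 rats/group).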

Rattus norvegicus [13] = test: Brain penetration measured by compound levels in brain at a dose of 10 mg/kg upon intraperitoneal after 1 hr; type: functional; summary of the method: as §2
[14] = Maximum concentration in rat upon oral administration at a dose of 10 mg/kg; n = 3; type: ADME, organism-based; design: dose 10 mg/kg, route oral; details: in vivo
Summary of the method: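 Sprague–Dawley rats (n = 3 per group) were given 10 mg/kg orally for pharmacokinetic profiling.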

T1 sequence (P31424 whole entry): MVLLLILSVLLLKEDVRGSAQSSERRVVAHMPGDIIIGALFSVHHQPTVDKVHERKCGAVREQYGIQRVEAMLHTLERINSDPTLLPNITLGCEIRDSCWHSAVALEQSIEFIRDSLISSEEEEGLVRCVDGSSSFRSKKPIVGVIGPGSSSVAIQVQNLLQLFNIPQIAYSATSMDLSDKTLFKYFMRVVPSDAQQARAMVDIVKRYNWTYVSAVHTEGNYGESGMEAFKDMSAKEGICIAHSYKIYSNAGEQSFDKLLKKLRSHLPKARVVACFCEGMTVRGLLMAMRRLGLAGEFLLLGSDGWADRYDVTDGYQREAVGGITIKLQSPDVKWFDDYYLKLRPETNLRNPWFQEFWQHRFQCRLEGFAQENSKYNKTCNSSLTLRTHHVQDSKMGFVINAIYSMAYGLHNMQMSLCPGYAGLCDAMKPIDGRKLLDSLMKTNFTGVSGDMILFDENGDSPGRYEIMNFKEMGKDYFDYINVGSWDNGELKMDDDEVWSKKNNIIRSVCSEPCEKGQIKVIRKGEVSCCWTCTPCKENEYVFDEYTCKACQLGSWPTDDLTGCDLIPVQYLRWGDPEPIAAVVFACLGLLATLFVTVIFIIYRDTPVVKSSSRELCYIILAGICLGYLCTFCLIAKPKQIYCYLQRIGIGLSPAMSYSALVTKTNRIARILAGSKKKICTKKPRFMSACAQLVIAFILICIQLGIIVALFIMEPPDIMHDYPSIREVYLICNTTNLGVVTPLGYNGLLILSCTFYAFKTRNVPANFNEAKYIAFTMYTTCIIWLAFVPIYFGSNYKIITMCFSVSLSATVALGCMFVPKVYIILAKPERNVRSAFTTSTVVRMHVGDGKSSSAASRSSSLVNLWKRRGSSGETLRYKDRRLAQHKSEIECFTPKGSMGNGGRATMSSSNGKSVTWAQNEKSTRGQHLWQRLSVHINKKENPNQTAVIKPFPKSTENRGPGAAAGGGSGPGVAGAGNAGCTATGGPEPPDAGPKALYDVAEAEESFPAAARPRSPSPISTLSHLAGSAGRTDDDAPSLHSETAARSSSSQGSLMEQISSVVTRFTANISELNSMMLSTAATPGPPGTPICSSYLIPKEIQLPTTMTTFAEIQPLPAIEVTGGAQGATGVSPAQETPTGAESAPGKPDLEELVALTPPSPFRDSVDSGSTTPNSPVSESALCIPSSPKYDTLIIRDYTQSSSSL

| SMILES | Ki [1] [µM] | IC50 [2] [µM] | also measured |
| --- | --- | --- | --- |
| N#Cc1cc(-n2nnc(-c3ccccn3)n2)ccc1Cl | > 0.6 | 0.722 | – |
| N#Cc1cc(O)cc(-n2nnc(-c3ccccn3)n2)c1 | 0.318 | 0.562 | – |
| N#Cc1cc(F)cc(-n2nnc(-c3ccccn3)n2)c1 | – | – | Occ ED50 (Rattus norvegicus [3]): 3.6 mg/kg; half-life [4]: 2.9 h; Brain/Plasma (Rattus norvegicus [5]): 90%; Brain levels (Rattus norvegicus [6]): 2.4 µM; Occ ED50 (Rattus norvegicus [7]): 1.3 mg/kg; Plasma levels (Rattus norvegicus [8]): 2.7 µM |
| N#Cc1cc(Oc2cccnc2)cc(-n2nnc(-c3ccccn3)n2)c1 | 0.016 | 0.015 | – |
| N#Cc1cc(F)cc(-n2nnc(-c3ncc[nH]3)n2)c1 | – | 0.047 | – |
| N#Cc1cc(C#N)cc(-n2nnc(-c3ccccn3)n2)c1 | 0.018 | 0.034 | – |
| N#Cc1cccc(-n2nnc(-c3ncc[nH]3)n2)c1 | – | 0.077 | – |
| N#Cc1cc(N)cc(-n2nnc(-c3ccccn3)n2)c1 | 0.095 | 0.308 | – |
| N#Cc1cccc(-n2ccc(-c3ccccn3)c2)c1 | > 0.6 | 0.19 | – |
| N#Cc1cccc(-n2nnc(-c3ccccn3)n2)c1 | – | 0.073 | Occ ED50 (Rattus norvegicus [3]): 3 mg/kg; clearance [9]: 1.98 L/h/kg; half-life [4]: 6.9 h; Vd [10]: 5 L/kg; Brain/Plasma (Rattus norvegicus [5]): 150%; Plasma levels (Rattus norvegicus [11]): 10 µM; bioavailability [12]: 100%; Occ ED50 (Rattus norvegicus [7]): 3 mg/kg; Brain levels (Rattus norvegicus [13]): 15 µM |
| N#Cc1cc(OCc2ccccc2)cc(-n2nnc(-c3ccccn3)n2)c1 | > 0.6 | > 1 | – |
| N#Cc1cc(Cl)cc(-n2nnc(-c3ccccn3)n2)c1 | 0.026 | 0.007 | – |
| N#Cc1cc(F)cc(-n2ccc(-c3ccccn3)c2)c1 | 0.005 | 0.003 | – |
| c1ccc(-c2nnn(-c3cccc(-c4cccnc4)c3)n2)nc1 | 0.069 | 0.063 | – |
| COc1cc(C#N)cc(-n2nnc(-c3ccccn3)n2)c1 | 0.006 | 0.01 | – |
| N#Cc1cc(-n2nnc(-c3ccccn3)n2)cc([N+](=O)[O-])c1 | 0.042 | 0.042 | – |
| Clc1cccc(-n2nnc(-c3ccccn3)n2)c1Cl | > 0.6 | 1.27 | – |
| N#Cc1cc(OCC2CC2)cc(-n2nnc(-c3ccccn3)n2)c1 | 0.271 | 0.975 | – |
| N#Cc1ccc(Cl)c(-n2nnc(-c3ccccn3)n2)c1 | > 0.6 | 0.334 | – |
| Cc1cc(C#N)cc(-n2nnc(-c3ccccn3)n2)c1 | 0.007 | 0.006 | clearance [9]: 3 L/h/kg; half-life [4]: 0.4 h; Vd [10]: 1.4 L/kg; bioavailability [12]: 15%; Cmax [14]: 0.8 µM |
